Laboratory results: ChEMBL document CHEMBL1123857, “Pyridonecarboxylic acids as antibacterial agents. 9. Synthesis and antibacterial activity of 1-substituted 6-fluoro-1,4-dihydro-4-oxo-7-(4-pyridyl)-1,8-naphthyridine-3-carboxylic acids” (1987)
Values after ≈ are worked out from the molar mass of the structure shown.

Legend:
Escherichia coli [1] = assay: Compound was tested in vitro for antibacterial activity against the microbial strain Escherichia coli NIHJ JC-2.; type: functional
Pseudomonas aeruginosa [2] = assay: Compound was tested in vitro for antibacterial activity against the microbial strain Pseudomonas aeruginosa 12.; type: functional
Staphylococcus aureus [3] = assay: Compound was tested in vitro for antibacterial activity against the microbial strain Staphylococcus aureus 209P JC-1.; type: functional
Pseudomonas aeruginosa [4] = assay: Antibacterial activity against Pseudomonas aeruginosa 12 microbial strains; was determined expressed as MIC
Mus musculus [5] = assay: Antibacterial activity against Escherichia coli P-5101 microbial strains in mice was determined expressed as ED50 (mg/kg); type: functional
How it was run: (§1)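 Male Std-ddY mice (20 ± 2 g), in groups of 10 or more, were infected with S. aureus 50774 (iv, 5×10^8 cells), E. coli P-5101 (ip, 9×10^6 cells) or P. aeruginosa 12 (ip, 4×10^3 cells). Compounds were suspended in 0.2% sodium (carboxymethyl)cellulose and dosed orally at 0 and 6 h postinfection. Survival was scored at 2 weeks for S. aureus and at 1 week for the others.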

Staphylococcus aureus [6] = assay: Antibacterial activity against Staphylococcus aureus 50774 microbial strains; was determined expressed as MIC
Escherichia coli [7] = assay: Antibacterial activity against Escherichia coli P-5101 microbial strains was determined expressed as MIC
Mus musculus [8] = assay: Antibacterial activity against Pseudomonas aeruginosa 12 microbial strains in mice was determined expressed as ED50 (mg/kg); type: functional; how it was run: as §1
Mus musculus [9] = species on record: Mus musculus; assay: Antibacterial activity (oral efficacy) against systemic infections due to Staphylococcus aureus 50774 microbial strains in mice was determined; type: functional; how it was run: as §1
Pseudomonas aeruginosa [10] = assay: Compound was tested in vitro for antibacterial activity against the microbial strainP. aeruginosa 12.; type: functional
How it was run: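 MIC (µg/mL) was determined by twofold agar dilution on Mueller-Hinton agar at pH 7.4. Inocula were about 10⁶ CFU. Growth was read after 20 h incubation at 37 °C.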

Escherichia coli [11] = assay: Antibacterial activity against Escherichia coli P-5101 microbial strains; was determined expressed as MIC
Staphylococcus aureus [12] = assay: Antibacterial activity against Staphylococcus aureus 50774 microbial strains; was determined expressed as MIC; remark: listed apart in the source

MIC (Escherichia coli [1]) [µg/mL] | MIC (Pseudomonas aeruginosa [2]) [µg/mL] | MIC (Staphylococcus aureus [3]) [µg/mL] | MIC (Pseudomonas aeruginosa [4]) [µg/mL] | MIC (Staphylococcus aureus [6]) [µg/mL] | MIC (Escherichia coli [7]) [µg/mL] | Structure (SMILES) | ED50 (Mus musculus [5]) [mg/kg] | ED50 (Mus musculus [8]) [mg/kg] | ED50 (Mus musculus [9]) [mg/kg] | MIC (Pseudomonas aeruginosa [10]) [µg/mL] | MIC (Escherichia coli [11]) [µg/mL] | MIC (Staphylococcus aureus [12]) [µg/mL]
1.56 (≈ 4.74 µM) | 50 (≈ 152 µM) | 50 (≈ 152 µM) | – | – | – | O=C(O)c1cn(CCO)c2nc(-c3ccncc3)c(F)cc2c1=O | – | – | – | – | – | –
0.2 (≈ 0.591 µM) | 0.78 (≈ 2.31 µM) | 0.39 (≈ 1.15 µM) | – | – | – | O=C(O)c1cn(CCF)c2nc(N3CCNCC3)c(F)cc2c1=O | – | – | – | – | – | –
0.78 (≈ 2.64 µM) | 12.5 (≈ 42.3 µM) | 1.56 (≈ 5.28 µM) | – | – | – | CCn1cc(C(=O)O)c(=O)c2ccc(-c3ccncc3)nc21 | – | – | – | – | – | –
0.2 (≈ 0.604 µM) | 1.56 (≈ 4.71 µM) | 0.39 (≈ 1.18 µM) | 1.56 (≈ 4.71 µM) | 0.39 (≈ 1.18 µM) | 0.1 (≈ 0.302 µM) | O=C(O)c1cn(CCF)c2nc(-c3ccncc3)c(F)cc2c1=O | 4.91 | 14.9 | 3.37 | – | – | –
0.1 (≈ 0.314 µM) | 0.39 (≈ 1.23 µM) | 1.56 (≈ 4.9 µM) | – | – | – | C=Cn1cc(C(=O)O)c(=O)c2cc(F)c(N3CCNCC3)nc21 | – | – | – | – | – | –
0.39 (≈ 1.33 µM) | 3.13 (≈ 10.6 µM) | 0.78 (≈ 2.65 µM) | 3.13 (≈ 10.6 µM) | 0.39 (≈ 1.33 µM) | 0.2 (≈ 0.68 µM) | CCn1cc(C(=O)O)c(=O)c2ccc(-c3ccncc3)cc21 [ROSOXACIN] | 7.3 | 29.2 | 6.8 | – | – | –
0.78 (≈ 2.51 µM) | 6.25 (≈ 20.1 µM) | 1.56 (≈ 5.01 µM) | – | – | – | C=Cn1cc(C(=O)O)c(=O)c2cc(F)c(-c3ccncc3)nc21 | – | – | – | – | – | –
0.2 (≈ 0.638 µM) | 3.13 (≈ 9.99 µM) | 0.39 (≈ 1.24 µM) | – | – | – | CCn1cc(C(=O)O)c(=O)c2cc(F)c(-c3ccncc3)nc21 | – | – | – | – | – | –
0.1 (≈ 0.307 µM) | 0.78 (≈ 2.4 µM) | 0.2 (≈ 0.615 µM) | 0.78 (≈ 2.4 µM) | 0.1 (≈ 0.307 µM) | 0.05 (≈ 0.154 µM) | O=C(O)c1cn(C2CC2)c2nc(-c3ccncc3)c(F)cc2c1=O | 4.48 | 15 | 5.43 | – | – | –

Structure (SMILES) | MIC (Escherichia coli [1]) [µg/mL] | MIC (Pseudomonas aeruginosa [2]) [µg/mL] | MIC (Staphylococcus aureus [3]) [µg/mL] | MIC (Pseudomonas aeruginosa [4]) [µg/mL] | MIC (Staphylococcus aureus [6]) [µg/mL] | MIC (Escherichia coli [7]) [µg/mL] | ED50 (Mus musculus [5]) [mg/kg] | ED50 (Mus musculus [8]) [mg/kg] | ED50 (Mus musculus [9]) [mg/kg] | MIC (Pseudomonas aeruginosa [10]) [µg/mL] | MIC (Escherichia coli [11]) [µg/mL] | MIC (Staphylococcus aureus [12]) [µg/mL]
CCn1cc(C(=O)O)c(=O)c2ccc(N3CCNCC3)nc21 | 6.25 (≈ 20.7 µM) | – | 12.5 (≈ 41.3 µM) | – | – | – | – | – | – | 12.5 (≈ 41.3 µM) | – | –
CCn1cc(C(=O)O)c(=O)c2cc(F)c(N3CCNCC3)nc21 [ENOXACIN] | 0.2 (≈ 0.624 µM) | 0.78 (≈ 2.44 µM) | 0.78 (≈ 2.44 µM) | 0.78 (≈ 2.44 µM) | – | – | 1.9 | 9 | 10 | – | 0.1 (≈ 0.312 µM) | 0.78 (≈ 2.44 µM)
